Results published in ChEMBL document CHEMBL5038664, “Thieno[2,3-d]pyrimidine-Based Positive Allosteric Modulators of Human Mas-Related G Protein-Coupled Receptor X1 (MRGPRX1)” (J Med Chem, 2022).
Active and inactive are the calls of the source. The calls are words filed in the database; no cut-off is given here.

What was measured:
[1] = molecular target: T1, Mas-related G-protein coupled receptor member X1 (Homo sapiens, UniProt Q96LB2); experiment: Positive allosteric modulator activity at human MRGPRX1 transfected in HEK293 cells assessed as maximal efficacy in presence of BAM8-22 by Fulo4AM dye based FLIPR assay relative to control; assay type: cell-based; settings: filed as positive allosteric modulator
T1 sequence (Q96LB2 whole entry): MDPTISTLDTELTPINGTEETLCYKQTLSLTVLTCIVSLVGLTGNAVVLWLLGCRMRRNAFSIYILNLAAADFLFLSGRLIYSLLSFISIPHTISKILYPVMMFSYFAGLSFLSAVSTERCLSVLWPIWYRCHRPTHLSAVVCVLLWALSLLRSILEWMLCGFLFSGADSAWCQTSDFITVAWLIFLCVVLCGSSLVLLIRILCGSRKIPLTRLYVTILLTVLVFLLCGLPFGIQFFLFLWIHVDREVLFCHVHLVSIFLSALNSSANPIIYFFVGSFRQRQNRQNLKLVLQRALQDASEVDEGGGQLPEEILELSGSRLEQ

[2] = molecular target: T1, Mas-related G-protein coupled receptor member X1; experiment: Positive allosteric modulator activity at human MRGPRX1 transfected in HEK293 cells in presence of BAM8-22 by Fulo4AM dye based FLIPR assay; assay type: cell-based
[3] = molecular target: T1, Mas-related G-protein coupled receptor member X1; experiment: Agonist activity at human MRGPRX1 expressed in HEK293 cells upto 100 uM in absence of BAM8-22 by Fluo-dye based FLIPR assay; assay type: functional, cell-based; settings: dose microM <=100
Procedure, shortened: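 Human MRGPRX1 stably expressed in HEK293 cells, 25,000 cells/well, 2 days. Loaded with 2 µM Fluo-4 AM and 1% Trypan Red in HBSS for 50 min at 37°C, then 10 min at room temperature. Serially diluted compound in HBSS added; FLIPR imaging 2 min, signal taken as maximum minus minimum fluorescence.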

Mus musculus [4] = experiment: Analgesic activity in mouse model of sciatic nerve chronic constriction injury-induced neuropathic pain assessed as increase in ipsilateral paw withdrawal latency at 100 mg/kg, po measured at 1 and 2 hrs on day 12 post injury by Hargreaves test; assay type: functional, organism-based; settings: time 12.0 day
Procedure, shortened: (§1)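 Humanized MRGPRX1 mice, both sexes, 2–3 months old, 20–30 g, sciatic nerve CCI. Given 100 mg/kg orally (n=4–5/group, vehicle comparator). Heat withdrawal latency by Hargreaves test on days 12 and 26 post-CCI, compared with pre-drug and vehicle; two-way mixed-model ANOVA with Bonferroni test, mean + SD.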

[5] = Metabolic stability in human microsome assessed as compound remaining measured after 30 min in presence of NADPH regenerating system by LC-MS/MS analysis; assay type: ADME, Liver; settings: microsomes, 0.5 h
[6] = Acute toxicity in mouse expressing MRGPRX1 assessed as impaired exploratory activity at 100 mg/kg, po by open field test; assay type: organism-based; settings: in vivo
Procedure, shortened: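 Naïve humanized MRGPRX1 mice were dosed at 100 mg/kg po, with vehicle-treated mice as a parallel group. Exploratory performance in an open field test was compared with each animal's pre-drug values.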

Mus musculus [7] = experiment: Analgesic activity in mouse model of sciatic nerve chronic constriction injury-induced neuropathic pain assessed as increase in ipsilateral paw withdrawal latency at 100 mg/kg, po measured at 2 hrs post drug on day 26 post injury by Hargreaves test; assay type: functional, organism-based; procedure, shortened: as §1
Mus musculus [8] = experiment: Analgesic activity in mouse model of sciatic nerve chronic constriction injury-induced neuropathic pain assessed as increase in contralateral paw withdrawal latency at 100 mg/kg, po measured at 2 hrs post drug on day 26 post injury by Hargreaves test; assay type: functional, organism-based; procedure, shortened: as §1
[9] = molecular target: T2, Mas-related G-protein coupled receptor member X2 (Homo sapiens) (UniProt Q96LB1); experiment: Positive allosteric modulator activity at human MRGPRX2 transfected in HEK293 cells at 5 uM in presence of C48/80 by Fluo-4 AM-based FLIPR assay; assay type: cell-based
T2 sequence (whole entry): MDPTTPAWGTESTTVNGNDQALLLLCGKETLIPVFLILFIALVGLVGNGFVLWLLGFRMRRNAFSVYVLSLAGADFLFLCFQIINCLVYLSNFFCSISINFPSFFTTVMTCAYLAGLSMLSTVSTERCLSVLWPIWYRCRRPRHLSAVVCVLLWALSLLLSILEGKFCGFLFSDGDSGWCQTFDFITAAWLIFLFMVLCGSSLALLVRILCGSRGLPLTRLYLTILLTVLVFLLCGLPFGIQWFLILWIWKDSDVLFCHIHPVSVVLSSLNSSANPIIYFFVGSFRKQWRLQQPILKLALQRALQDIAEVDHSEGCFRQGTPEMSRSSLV
Procedure, shortened: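 MRGPRX2 stably expressed in HEK293 cells; compound tested with an EC20 level of the orthosteric agonist C48/80, calcium response detected with Fluo-4 AM.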

[10] = Acute toxicity in mouse expressing MRGPRX1 assessed as itching by measuring spontaneous scratching bouts at 100 mg/kg, po measured upto 1 hr; assay type: organism-based; settings: in vivo
Procedure, shortened: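 Awake, free-moving humanized MRGPRX1 mice (human MRGPRX1 expressed in nociceptive DRG neurons in place of murine MrgprC11) were dosed orally at 100 mg/kg. Spontaneous behaviour was video-recorded for 0–1 h after dosing, and scratch bouts were counted and compared with vehicle-treated mice.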

[11] = Ratio of AUClast in CD1 mouse brain to plasma at 100 mg/kg, po measured upto 6 hrs by LC-MS/MS analysis; assay type: ADME, organism-based
Procedure, shortened: (§2)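 Male CD-1 mice (25–30 g, n=3 per time point) dosed 100 mg/kg by oral gavage in 5% dimethylacetamide/10% Cremophor EL/10% Tween80/25% PEG400/50% water. Killed at 0.25–6 h; cardiac-puncture plasma, brain and spinal cord collected. Acetonitrile extraction with losartan internal standard, LC/MS/MS; calibration 0.01–10 nmol/mL, 1/x weighting. Tissue-to-plasma ratios by AUC.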

[12] = Tmax in CD1 mouse brain at 100 mg/kg, po measured upto 6 hrs by LC-MS/MS analysis; assay type: ADME, organism-based; settings: in vivo; procedure, shortened: as §2
[13] = Metabolic stability in mouse microsome assessed as compound remaining measured after 60 min in presence of NADPH regenerating system by LC-MS/MS analysis; assay type: ADME, Liver; settings: microsomes, 1 h
Mus musculus [14] = experiment: Analgesic activity in mouse model of sciatic nerve chronic constriction injury-induced neuropathic pain assessed as increase in contralateral paw withdrawal latency at 100 mg/kg, po measured at 1 and 2 hrs on day 12 post injury by Hargreaves test; assay type: functional, organism-based; settings: time 12.0 day; procedure, shortened: as §1
hERG (KCNH2) = hERG (KCNH2) (Homo sapiens, UniProt Q12809); experiment: Inhibition of hERG at 10 uM relative to control; assay type: toxicity
Sequence of hERG (KCNH2) (Q12809 whole entry): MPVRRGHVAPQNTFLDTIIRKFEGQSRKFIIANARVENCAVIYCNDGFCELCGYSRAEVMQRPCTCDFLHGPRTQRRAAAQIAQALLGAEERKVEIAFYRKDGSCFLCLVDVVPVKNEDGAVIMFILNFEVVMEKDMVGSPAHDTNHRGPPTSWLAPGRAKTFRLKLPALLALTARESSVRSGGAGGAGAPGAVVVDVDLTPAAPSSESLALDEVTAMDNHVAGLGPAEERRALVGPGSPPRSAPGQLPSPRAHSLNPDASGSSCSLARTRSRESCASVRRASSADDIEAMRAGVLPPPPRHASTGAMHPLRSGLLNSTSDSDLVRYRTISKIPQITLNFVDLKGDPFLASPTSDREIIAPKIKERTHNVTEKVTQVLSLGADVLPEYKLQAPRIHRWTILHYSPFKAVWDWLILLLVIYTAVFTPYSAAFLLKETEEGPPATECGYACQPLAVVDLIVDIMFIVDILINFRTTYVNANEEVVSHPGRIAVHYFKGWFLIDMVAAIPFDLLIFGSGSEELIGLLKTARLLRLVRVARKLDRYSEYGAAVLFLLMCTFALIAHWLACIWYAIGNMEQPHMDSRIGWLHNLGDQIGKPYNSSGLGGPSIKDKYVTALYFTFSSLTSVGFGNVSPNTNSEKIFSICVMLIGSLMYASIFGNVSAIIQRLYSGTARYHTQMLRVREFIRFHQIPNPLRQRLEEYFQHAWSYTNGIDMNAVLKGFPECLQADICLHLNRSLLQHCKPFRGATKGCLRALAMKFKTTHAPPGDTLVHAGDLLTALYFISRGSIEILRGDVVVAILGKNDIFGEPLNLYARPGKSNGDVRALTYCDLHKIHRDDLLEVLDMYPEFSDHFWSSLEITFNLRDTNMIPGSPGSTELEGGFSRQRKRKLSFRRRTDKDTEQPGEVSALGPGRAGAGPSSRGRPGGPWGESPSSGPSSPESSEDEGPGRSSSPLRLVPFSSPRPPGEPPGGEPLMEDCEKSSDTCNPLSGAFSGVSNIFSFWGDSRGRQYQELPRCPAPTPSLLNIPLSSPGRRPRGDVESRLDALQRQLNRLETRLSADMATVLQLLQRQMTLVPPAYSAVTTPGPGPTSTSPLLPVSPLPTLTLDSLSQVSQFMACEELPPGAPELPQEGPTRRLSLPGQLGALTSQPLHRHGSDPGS

[15] = Tmax in CD1 mouse spinal cord at 100 mg/kg, po measured upto 6 hrs by LC-MS/MS analysis; assay type: ADME, organism-based; settings: in vivo; procedure, shortened: as §2
[16] = Metabolic stability in mouse microsome assessed as compound remaining measured after 30 min in presence of NADPH regenerating system by LC-MS/MS analysis; assay type: ADME, Liver; settings: microsomes, 0.5 h
[17] = Metabolic stability in human microsome assessed as compound remaining measured after 60 min in presence of NADPH regenerating system by LC-MS/MS analysis; assay type: ADME, Liver; settings: microsomes, 1 h
[18] = Tmax in CD1 mouse plasma at 100 mg/kg, po measured upto 6 hrs by LC-MS/MS analysis; assay type: ADME, organism-based; settings: in vivo; procedure, shortened: as §2
[19] = Acute toxicity in mouse expressing MRGPRX1 at 100 mg/kg, po measured upto 1.5 hrs by rotarod test; assay type: organism-based; settings: in vivo
Procedure, shortened: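 Motor coordination was measured by rotarod in naïve humanized MRGPRX1 mice after 100 mg/kg po. Performance was compared with a vehicle-treated group and with pre-treatment values.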

[20] = Ratio of AUClast in CD1 mouse spinal cord to plasma at 100 mg/kg, po measured upto 6 hrs by LC-MS/MS analysis; assay type: ADME, organism-based; procedure, shortened: as §2
[21] = Drug metabolism in human liver microsomes assessed as CYP450 mediated oxidation of parent compound measured after 60 mins by UPLC analysis; assay type: ADME, Microsome; settings: 1 h

Compound | Emax [1] | EC50 [2] | Stability [5] | Stability [13] | Stability [16] | Stability [17] | other results
Cc1csc2ncnc(Oc3ccccc3F)c12 | 94% | 1700 nM |  |  |  |  | 
Fc1ccccc1Oc1ncnc2sccc12 | 95% | 4200 nM |  |  |  |  | 
Cc1cc2c(Oc3ccccc3F)ncnc2s1 | 90% | 1500 nM |  |  |  |  | 
CC(C)(C)c1sc2ncnc(Oc3ccccc3OC(F)(F)F)c2c1-c1ccc(Cl)c(Cl)c1 | 114% |  | > 95% | 25% | 58% | > 95% | Activity [3]: inactive; Activity (Mus musculus [4]): Active; Activity [6]: Non-Toxic; Activity (Mus musculus [7]): Active; Activity (Mus musculus [8]): inactive; Activity [9]: inactive; Activity [10]: Non-Toxic; Kp at 6 h [11]: 2.2; Tmax [12]: 1 h; Activity (Mus musculus [14]): inactive; inhibition at 10 µM (hERG (KCNH2)): 50%; Tmax [15]: 1 h; Tmax [18]: 1 h; Activity [19]: Non-Toxic; Kp at 6 h [20]: 12.7
CC(C)(C)c1sc2ncnc(Oc3ccccc3OC(F)(F)F)c2c1-c1ccc(F)cc1 | 143% | 230 nM | > 95% | 5% | 28% | > 95% | 
CC(C)(C)c1sc2ncnc(Oc3ccccc3F)c2c1-c1ccccc1 | 95% | 340 nM |  | < 5% | 14% | 78% | 
CC(C)(C)c1sc2ncnc(Oc3ccccc3F)c2c1-c1ccc(F)cc1 | 145% |  | > 95% | < 5% | 7% | 88% | 
CC(C)(C)c1cc2c(Oc3ccccc3F)ncnc2s1 | 105% | 320 nM | 75% | < 5% | < 5% | 61% | 
Cc1ccccc1Oc1ncnc2sccc12 | 88% | 14500 nM |  |  |  |  | 

Continued, in another order:

Emax [1] | EC50 [2] | Stability [5] | Stability [13] | Stability [16] | Stability [17] | Compound | other results
88% | 2700 nM |  |  |  |  | Cc1ccc(Oc2ncnc3sc(C)c(C)c23)cc1 | 
118% | 480 nM |  |  |  |  | Cc1ccccc1Oc1ncnc2sc(C)c(C)c12 | 
 | > 100000 nM |  |  |  |  | Cc1sc2ncnc(Oc3ccc(C(F)(F)F)cc3)c2c1C | 
55% | 30000 nM |  |  |  |  | Cc1sc2ncnc(Oc3cccc(F)c3)c2c1C | 
95% | 520 nM |  |  |  |  | Cc1sc2ncnc(Oc3ccccc3C(F)(F)F)c2c1C | 
83% | 1100 nM |  |  |  |  | Cc1sc2ncnc(Oc3ccc(F)cc3)c2c1C | 
112% | 220 nM | < 5% | < 5% | < 5% | < 5% | Cc1sc2ncnc(Oc3ccccc3F)c2c1C | Drug metabolism [21]: Metabolite_Detected
 | > 100000 nM |  |  |  |  | Cc1sc2ncnc(Oc3cccc(C(F)(F)F)c3)c2c1C | 
89% | 1600 nM |  |  |  |  | Cc1sc2ncnc(Oc3ccccc3)c2c1C | 
94% | 2100 nM | 40% | < 5% | < 5% | < 5% | Fc1ccccc1Oc1ncnc2scc(C(F)(F)F)c12 | 
40% | 25000 nM |  |  |  |  | Cc1cccc(Oc2ncnc3sc(C)c(C)c23)c1 | 
